Experimental data reported in ChEMBL document CHEMBL4431355, “Design and synthesis of benzylpiperidine inhibitors targeting the menin-MLL1 interface” (Bioorg Med Chem Lett, 2016).

Key:
[1] = target: Menin/Histone-lysine N-methyltransferase MLL (Homo sapiens, UniProt O00255); experiment: Inhibition of human recombinant full length menin/MLL1 (unknown origin) interaction using Ac-SRWRFPARPGTGRR-Ahx-Ahx-K-FAM as substrate after 15 mins by fluorescence polarization binding assay; format: protein assay
MV4-11 = experiment: Antiproliferative activity against human MV4-11 cells expressing MLL-AF4 after 7 days by MTS assay; format: functional, cell-based; conditions: for IC50: MV4-11, 168 h
Summary of the method: (§1)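 Cells exposed to compounds for 7 days in a proliferation assay. IC50 is given as mean ± SD of triplicate determinations. K562 cells were tested up to 20 μM.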

K562 = experiment: Antiproliferative activity against human K562 cells after 7 days by MTS assay; format: functional, cell-based; conditions: K562, 168 h; summary of the method: as §1
[2] = target: T1, Menin/Histone-lysine N-methyltransferase MLL (Homo sapiens) (UniProt O00255+Q03164); experiment: Inhibition of human recombinant full length menin/MLL1 (unknown origin) interaction using Ac-SRWRFPARPGTGRR-Ahx-Ahx-K-FAM as substrate at 20 uM after 15 mins by fluorescence polarization binding assay; format: protein assay
[3] = target: T1, Menin/Histone-lysine N-methyltransferase MLL (Homo sapiens); experiment: Inhibition of menin/MLL1 interaction in human MV4-11 cells assessed as reduction in HOXA9 mRNA level after 6 days by qRT-PCR analysis; format: cell-based
Summary of the method: (§2)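 MV-4-11 cells incubated with compound for 6 days. HOXA9 expression measured by quantitative real-time PCR, normalized to β-actin and expressed relative to DMSO-treated cells. Triplicate means ± SD; experiment repeated 3 times.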

[4] = target: T1, Menin/Histone-lysine N-methyltransferase MLL (Homo sapiens); experiment: Inhibition of menin/MLL1 interaction in human MV4-11 cells assessed as reduction in HOXA9 mRNA level at 10 uM after 6 days by qRT-PCR analysis relative to control; format: cell-based; summary of the method: as §2

Chain of Menin/Histone-lysine N-methyltransferase MLL (O00255 whole entry): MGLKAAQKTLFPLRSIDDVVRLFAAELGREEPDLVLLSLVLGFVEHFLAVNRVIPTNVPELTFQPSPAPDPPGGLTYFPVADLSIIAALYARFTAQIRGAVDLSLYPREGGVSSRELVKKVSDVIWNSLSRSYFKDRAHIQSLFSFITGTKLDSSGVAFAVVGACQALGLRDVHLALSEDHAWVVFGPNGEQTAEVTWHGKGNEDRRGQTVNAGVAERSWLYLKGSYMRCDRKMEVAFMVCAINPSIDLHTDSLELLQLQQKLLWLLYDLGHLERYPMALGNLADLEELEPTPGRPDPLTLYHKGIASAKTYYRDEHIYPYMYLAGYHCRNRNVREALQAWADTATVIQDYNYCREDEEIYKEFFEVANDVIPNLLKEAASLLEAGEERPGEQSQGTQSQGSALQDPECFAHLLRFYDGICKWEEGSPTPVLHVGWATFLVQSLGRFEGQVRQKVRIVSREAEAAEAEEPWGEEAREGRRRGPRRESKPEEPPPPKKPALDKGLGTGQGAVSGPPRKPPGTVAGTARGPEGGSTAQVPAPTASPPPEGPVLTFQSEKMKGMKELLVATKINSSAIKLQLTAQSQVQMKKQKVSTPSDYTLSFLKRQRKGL
Chain of Menin/Histone-lysine N-methyltransferase MLL (Q03164 1-2718 partner limits assumed): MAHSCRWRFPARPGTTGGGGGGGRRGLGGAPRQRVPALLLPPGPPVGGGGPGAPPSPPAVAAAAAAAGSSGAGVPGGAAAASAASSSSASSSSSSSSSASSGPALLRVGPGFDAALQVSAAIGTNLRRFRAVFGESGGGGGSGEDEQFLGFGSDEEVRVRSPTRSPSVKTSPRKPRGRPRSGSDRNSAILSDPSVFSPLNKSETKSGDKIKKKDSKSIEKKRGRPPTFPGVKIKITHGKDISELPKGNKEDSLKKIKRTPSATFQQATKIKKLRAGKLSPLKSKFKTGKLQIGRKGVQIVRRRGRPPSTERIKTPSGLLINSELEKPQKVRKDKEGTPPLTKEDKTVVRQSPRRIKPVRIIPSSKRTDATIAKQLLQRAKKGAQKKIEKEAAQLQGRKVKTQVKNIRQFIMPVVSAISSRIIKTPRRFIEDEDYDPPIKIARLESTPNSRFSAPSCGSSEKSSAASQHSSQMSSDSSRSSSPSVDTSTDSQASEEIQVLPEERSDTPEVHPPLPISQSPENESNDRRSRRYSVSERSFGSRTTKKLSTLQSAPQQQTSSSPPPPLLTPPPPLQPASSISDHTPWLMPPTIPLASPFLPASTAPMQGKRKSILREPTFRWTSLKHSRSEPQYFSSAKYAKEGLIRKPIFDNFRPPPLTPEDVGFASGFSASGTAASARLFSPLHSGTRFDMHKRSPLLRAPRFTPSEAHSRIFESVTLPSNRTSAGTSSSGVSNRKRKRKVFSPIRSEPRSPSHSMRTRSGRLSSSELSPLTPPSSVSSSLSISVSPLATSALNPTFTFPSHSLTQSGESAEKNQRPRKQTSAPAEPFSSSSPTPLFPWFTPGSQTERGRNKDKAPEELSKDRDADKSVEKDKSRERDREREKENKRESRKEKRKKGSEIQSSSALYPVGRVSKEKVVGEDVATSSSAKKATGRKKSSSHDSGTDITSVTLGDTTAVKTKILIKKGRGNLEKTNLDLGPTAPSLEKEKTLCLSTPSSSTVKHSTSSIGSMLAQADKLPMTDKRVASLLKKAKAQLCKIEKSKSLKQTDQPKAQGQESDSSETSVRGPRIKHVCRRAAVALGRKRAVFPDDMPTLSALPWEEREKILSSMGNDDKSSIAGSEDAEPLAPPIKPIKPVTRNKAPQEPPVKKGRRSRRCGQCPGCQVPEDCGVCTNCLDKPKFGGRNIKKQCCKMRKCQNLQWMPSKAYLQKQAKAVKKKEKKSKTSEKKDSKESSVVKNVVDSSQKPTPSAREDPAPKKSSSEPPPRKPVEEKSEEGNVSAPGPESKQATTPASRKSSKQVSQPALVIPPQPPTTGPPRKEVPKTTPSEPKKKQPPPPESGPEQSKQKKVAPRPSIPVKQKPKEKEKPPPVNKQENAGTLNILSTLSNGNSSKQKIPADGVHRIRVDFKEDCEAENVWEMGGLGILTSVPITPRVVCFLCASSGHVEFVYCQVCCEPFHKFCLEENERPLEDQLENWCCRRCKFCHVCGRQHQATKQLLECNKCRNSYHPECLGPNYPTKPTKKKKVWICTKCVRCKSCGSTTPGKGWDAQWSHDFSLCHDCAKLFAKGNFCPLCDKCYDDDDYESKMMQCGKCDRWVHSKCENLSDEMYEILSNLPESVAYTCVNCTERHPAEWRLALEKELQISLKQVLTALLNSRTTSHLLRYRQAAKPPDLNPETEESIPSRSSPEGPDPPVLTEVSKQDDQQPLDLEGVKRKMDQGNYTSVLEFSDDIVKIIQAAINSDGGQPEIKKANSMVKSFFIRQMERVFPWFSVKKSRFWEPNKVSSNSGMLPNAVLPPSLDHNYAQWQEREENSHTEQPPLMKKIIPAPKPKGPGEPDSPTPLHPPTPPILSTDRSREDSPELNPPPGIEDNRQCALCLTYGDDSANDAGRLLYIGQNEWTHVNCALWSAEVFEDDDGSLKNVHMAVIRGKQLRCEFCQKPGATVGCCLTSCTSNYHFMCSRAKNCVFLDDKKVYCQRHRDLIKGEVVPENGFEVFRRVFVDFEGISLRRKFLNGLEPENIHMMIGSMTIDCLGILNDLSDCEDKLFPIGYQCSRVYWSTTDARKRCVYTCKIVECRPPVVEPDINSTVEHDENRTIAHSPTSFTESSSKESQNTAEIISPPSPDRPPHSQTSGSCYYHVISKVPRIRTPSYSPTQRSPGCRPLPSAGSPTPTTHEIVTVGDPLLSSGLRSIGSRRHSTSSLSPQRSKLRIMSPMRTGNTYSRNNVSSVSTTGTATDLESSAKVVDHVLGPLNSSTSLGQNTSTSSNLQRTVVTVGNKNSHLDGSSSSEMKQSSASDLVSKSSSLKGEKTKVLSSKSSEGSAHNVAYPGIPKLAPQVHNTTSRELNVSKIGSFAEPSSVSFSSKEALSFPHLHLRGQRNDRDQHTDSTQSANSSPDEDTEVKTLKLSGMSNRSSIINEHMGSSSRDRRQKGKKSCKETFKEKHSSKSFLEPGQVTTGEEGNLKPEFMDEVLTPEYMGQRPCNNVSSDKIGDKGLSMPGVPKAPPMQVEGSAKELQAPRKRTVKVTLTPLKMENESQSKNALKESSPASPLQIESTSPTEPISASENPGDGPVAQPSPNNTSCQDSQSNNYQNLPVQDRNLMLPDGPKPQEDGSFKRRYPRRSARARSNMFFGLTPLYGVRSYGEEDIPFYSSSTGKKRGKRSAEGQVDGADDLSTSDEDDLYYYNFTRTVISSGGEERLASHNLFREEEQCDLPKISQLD
Chain of Menin/Histone-lysine N-methyltransferase MLL (Q03164 2719-3969 partner limits assumed): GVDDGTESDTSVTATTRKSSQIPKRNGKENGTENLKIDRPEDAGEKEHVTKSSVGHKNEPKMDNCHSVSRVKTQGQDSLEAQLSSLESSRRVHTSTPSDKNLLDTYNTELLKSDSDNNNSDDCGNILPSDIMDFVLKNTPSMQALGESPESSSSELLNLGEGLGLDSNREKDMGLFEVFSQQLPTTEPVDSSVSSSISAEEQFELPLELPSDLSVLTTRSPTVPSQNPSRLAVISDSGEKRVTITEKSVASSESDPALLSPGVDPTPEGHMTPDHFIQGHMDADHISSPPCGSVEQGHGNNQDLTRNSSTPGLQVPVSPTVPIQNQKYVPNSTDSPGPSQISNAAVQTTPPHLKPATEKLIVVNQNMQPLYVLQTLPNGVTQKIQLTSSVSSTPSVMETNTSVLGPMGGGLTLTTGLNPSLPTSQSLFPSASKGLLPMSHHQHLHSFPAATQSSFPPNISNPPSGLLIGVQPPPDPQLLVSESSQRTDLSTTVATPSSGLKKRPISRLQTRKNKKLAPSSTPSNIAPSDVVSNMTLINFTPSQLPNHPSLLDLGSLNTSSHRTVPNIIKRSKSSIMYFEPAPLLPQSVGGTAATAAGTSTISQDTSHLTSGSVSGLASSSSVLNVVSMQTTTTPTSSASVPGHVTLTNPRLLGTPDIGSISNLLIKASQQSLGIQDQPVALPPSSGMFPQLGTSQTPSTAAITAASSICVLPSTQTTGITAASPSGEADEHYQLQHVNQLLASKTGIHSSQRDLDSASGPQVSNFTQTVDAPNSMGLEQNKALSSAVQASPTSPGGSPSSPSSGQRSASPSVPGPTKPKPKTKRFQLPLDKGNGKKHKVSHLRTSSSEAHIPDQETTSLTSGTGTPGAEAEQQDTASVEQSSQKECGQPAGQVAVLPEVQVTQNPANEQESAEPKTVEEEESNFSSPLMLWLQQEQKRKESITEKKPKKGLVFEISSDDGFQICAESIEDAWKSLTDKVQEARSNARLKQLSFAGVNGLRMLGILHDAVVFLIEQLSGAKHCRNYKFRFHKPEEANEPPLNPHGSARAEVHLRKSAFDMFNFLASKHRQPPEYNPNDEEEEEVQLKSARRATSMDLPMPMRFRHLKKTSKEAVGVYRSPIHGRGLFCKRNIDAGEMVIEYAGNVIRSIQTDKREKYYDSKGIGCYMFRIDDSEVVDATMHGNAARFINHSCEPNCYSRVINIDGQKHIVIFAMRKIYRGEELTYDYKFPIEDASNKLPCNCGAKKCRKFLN
T1 sequence (O00255 whole entry): as the sequence (O00255 whole entry) above
T1 sequence (Q03164 1-2718 partner limits assumed): as the sequence (Q03164 1-2718 partner limits assumed) above
T1 sequence (Q03164 2719-3969 partner limits assumed): as the sequence (Q03164 2719-3969 partner limits assumed) above

Compound | IC50 [1] | IC50 (MV4-11) | IC50 (K562) | other results
FC(F)(F)Cc1cc2c(Nc3ccc(Cc4ccccc4)cc3)ncnc2s1 | – | – | – | inhibition [2]: 2%
N#Cc1ccc(CN2CCC(Nc3ncnc4sc(CC(F)(F)F)cc34)CC2)cc1 | – | – | – | inhibition [2]: 25%
N#Cc1ccc(CN2CCC(CNc3ncnc4sc(CC(F)(F)F)cc34)CC2)cc1 | – | – | – | inhibition [2]: 33.4%
N#Cc1ccc(OCCN2CCN(c3ncnc4sc(CC(F)(F)F)cc34)CC2)cc1 | > 20000 nM | – | – | –
N#Cc1ccc(NCCN2CCN(c3ncnc4sc(CC(F)(F)F)cc34)CC2)cc1 | > 20000 nM | – | – | –
FC(F)(F)Cc1cc2c(NC3CCN(Cc4cccc(OC5CCNCC5)c4)CC3)ncnc2s1 | 13400 nM | – | – | –
CN(C)CCCOc1cccc(CN2CCC(Nc3ncnc4sc(CC(F)(F)F)cc34)CC2)c1 | 7350 nM | – | – | –
CC1(C)CN=C(N2CCN(c3ncnc4sc(CC(F)(F)F)cc34)CC2)S1 | – | 640 nM | > 20000 nM | –
FC(F)(F)Cc1cc2c(NCC3CCN(Cc4ccc(C(F)(F)F)cc4)CC3)ncnc2s1 | – | – | – | inhibition [2]: 18.5%
FC(F)(F)Cc1cc2c(NC3CCN(Cc4ccc(C(F)(F)F)cc4)CC3)ncnc2s1 | – | – | – | inhibition [2]: -2.5%
FC(F)(F)Cc1cc2c(NC3CCN(Cc4cccc5ccccc45)CC3)ncnc2s1 | – | – | – | inhibition [2]: 2.4%
C#CCN1CCC(Nc2ncnc3sc(CC(F)(F)F)cc23)CC1 | – | – | – | inhibition [2]: 31.3%
FC(F)(F)Cc1cc2c(NC3CCN(Cc4ccc(-c5ccccc5)cc4)CC3)ncnc2s1 | – | – | – | inhibition [2]: 4.6%
FC(F)(F)Cc1cc2c(NC3CCNCC3)ncnc2s1 | 32800 nM | – | – | –
FC(F)(F)Cc1cc2c(NC3CCN(Cc4ccc5ccccc5c4)CC3)ncnc2s1 | – | – | – | inhibition [2]: 15.6%
O=[N+]([O-])c1cccc(CN2CCC(Nc3ncnc4sc(CC(F)(F)F)cc34)CC2)c1 | – | – | – | inhibition [2]: 43%

The next lines start with results.

IC50 [1] | IC50 (MV4-11) | IC50 (K562) | Compound | other results
1170 nM | 2980 nM | > 20000 nM | Fc1ccc(CN2CCC(CNc3ncnc4sc(CC(F)(F)F)cc34)CC2)cc1 | –
3800 nM | – | – | Cc1cccc(CN2CCC(CNc3ncnc4sc(CC(F)(F)F)cc34)CC2)c1 | –
470 nM | 1020 nM | > 20000 nM | FC(F)(F)Cc1cc2c(NC3CCN(Cc4ccccc4)CC3)ncnc2s1 | Activity (MV4-11): Dose-dependent effect
1540 nM | 2690 nM | > 20000 nM | N#Cc1ccc(NCCCN2CCN(c3ncnc4sc(CC(F)(F)F)cc34)CC2)cc1 | –
1800 nM | – | – | FC(F)(F)Cc1cc2c(NC3CCN(CCc4ccccc4)CC3)ncnc2s1 | –
2700 nM | – | – | FC(F)(F)Cc1cc2c(NC3CCN(Cc4ccncc4)CC3)ncnc2s1 | –
5670 nM | – | – | CCCN1CCC(Nc2ncnc3sc(CC(F)(F)F)cc23)CC1 | –
220 nM | 790 nM | > 20000 nM | FC(F)(F)Cc1cc2c(NC3CCN(Cc4ccsc4)CC3)ncnc2s1 | Activity (MV4-11): Dose-dependent effect; inhibition [3]: Dose-dependent effect; inhibition [4]: 70%
1260 nM | – | – | Nc1cccc(CN2CCC(Nc3ncnc4sc(CC(F)(F)F)cc34)CC2)c1 | –
4690 nM | – | – | FC(F)(F)Cc1cc2c(NC3CCN(Cc4ccco4)CC3)ncnc2s1 | –
670 nM | 390 nM | > 20000 nM | NCCCOc1cccc(CN2CCC(Nc3ncnc4sc(CC(F)(F)F)cc34)CC2)c1 | Activity (MV4-11): Dose-dependent effect; inhibition [3]: Dose-dependent effect
2350 nM | – | – | CN1CCC(Oc2cccc(CN3CCC(Nc4ncnc5sc(CC(F)(F)F)cc45)CC3)c2)CC1 | –
780 nM | 3490 nM | > 20000 nM | CN(C)CCOc1cccc(CN2CCC(Nc3ncnc4sc(CC(F)(F)F)cc34)CC2)c1 | –
640 nM | 2420 nM | > 20000 nM | COc1ccc(CN2CCC(Nc3ncnc4sc(CC(F)(F)F)cc34)CC2)cc1 | –
770 nM | 6490 nM | > 20000 nM | FC(F)(F)Cc1cc2c(NC3CCN(CC4CC4)CC3)ncnc2s1 | –
1120 nM | 1650 nM | 9510 nM | CNCCCOc1cccc(CN2CCC(Nc3ncnc4sc(CC(F)(F)F)cc34)CC2)c1 | –
430 nM | 1020 nM | 9120 nM | N#Cc1ccc(OCCCN2CCN(c3ncnc4sc(CC(F)(F)F)cc34)CC2)cc1 | Activity (MV4-11): Dose-dependent effect
2000 nM | 6320 nM | > 20000 nM | Fc1ccc(CN2CCC(Nc3ncnc4sc(CC(F)(F)F)cc34)CC2)cc1 | –
1220 nM | 4150 nM | > 20000 nM | NCCOc1cccc(CN2CCC(Nc3ncnc4sc(CC(F)(F)F)cc34)CC2)c1 | –
1070 nM | 1280 nM | > 20000 nM | COc1ccc(CN2CCC(CNc3ncnc4sc(CC(F)(F)F)cc34)CC2)cc1 | –
2240 nM | 2330 nM | > 20000 nM | FC(F)(F)Cc1cc2c(NCC3CCN(Cc4ccccc4)CC3)ncnc2s1 | –
